Activity calls are given as the source filed them. The rule behind the calls is not given here.
Legend:
[1] = test system: Saccharomyces cerevisiae; test: Toxicity against Saccharomyces cerevisiae KYA1 assessed as cell death at >3 uM incubated for 24 to 48 hrs; assay type: organism-based; conditions: in vivo
[2] = target: T1, Sphingosine kinase 2 (Homo sapiens, UniProt Q9NRA0); test: Inhibition of recombinant human SphK2 expressed in baculovirus infected Sf9 cells assessed as decrease in [33P]S1P production using varying level of D-erythro-sphingosine as substrate in presence of [gamma33P]-ATP by scintillation proximity assay
T1 sequence (Q9NRA0 whole entry): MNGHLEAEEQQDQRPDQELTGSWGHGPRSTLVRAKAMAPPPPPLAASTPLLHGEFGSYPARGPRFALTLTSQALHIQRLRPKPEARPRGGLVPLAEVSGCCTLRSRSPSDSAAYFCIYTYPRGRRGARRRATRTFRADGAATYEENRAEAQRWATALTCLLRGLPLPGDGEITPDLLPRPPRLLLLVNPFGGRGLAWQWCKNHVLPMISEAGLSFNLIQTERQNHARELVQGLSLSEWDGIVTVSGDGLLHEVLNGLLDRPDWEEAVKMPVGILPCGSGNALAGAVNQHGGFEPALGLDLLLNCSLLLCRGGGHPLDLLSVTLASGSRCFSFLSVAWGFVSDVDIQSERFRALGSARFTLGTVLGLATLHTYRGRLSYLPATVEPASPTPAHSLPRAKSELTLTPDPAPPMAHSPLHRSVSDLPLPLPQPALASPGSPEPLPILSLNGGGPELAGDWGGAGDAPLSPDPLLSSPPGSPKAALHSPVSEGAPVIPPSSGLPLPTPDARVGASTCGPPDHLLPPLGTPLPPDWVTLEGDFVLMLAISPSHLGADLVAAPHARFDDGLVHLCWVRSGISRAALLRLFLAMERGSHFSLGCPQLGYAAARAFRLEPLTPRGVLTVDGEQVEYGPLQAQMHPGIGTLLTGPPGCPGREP

[3] = target: T2, Sphingosine kinase 2 (Homo sapiens) (UniProt Q9NRA0); test: Inhibition of recombinant human SphK2 transfected in HEK293T cells at 0.3 uM using D-erythro-sphingosine as substrate incubated for 20 mins in presence of [gamma32P]-ATP by liquid scintillation counting method relative to control; assay type: cell-based
T2 sequence (whole entry): T1 sequence (Q9NRA0 whole entry)
Method in brief: (§1)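 Human SphK2 recombinant protein isolated from cell lysate. Reaction contained 10 μM sphingosine and 250 μM γ-[32P]ATP, with or without inhibitor. Product was read by scintillation counting. Activity is expressed as % of the no-inhibitor control. Compounds were tested at 1.0 and 0.3 μM in triplicate.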

[4] = test system: Mus musculus; test: In vivo inhibition of SphK2 in C57BL/6 mouse assessed as increase in sphingosine-1-phosphate level in blood at 10 mg/kg, ip administered as single dose and measured upto 6 hrs post-treatment by LC-MS/MS analysis; assay type: functional, organism-based
Method in brief: (§2)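 Male C57BL/6 mice, 8–10 weeks old, received a single i.p. dose of vehicle or 10 mg/kg inhibitor in 2% hydroxypropyl-β-cyclodextrin. Retro-orbital whole blood was taken at 0.5, 1, 2, 4, 6 and 8 h. 10 μL of blood was analysed by LC/MS for S1P and compound. Groups were compared to vehicle by unpaired t-test.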

[5] = test system: Mus musculus; test: In vivo inhibition of SphK2 in C57BL/6 mouse assessed as Cmax required for two-fold increase in sphingosine-1-phosphate level in blood at 10 mg/kg, ip administered as single dose measured after 4 hrs by LC-MS/MS analysis; assay type: functional, organism-based; parameters: dose 10 mg/kg; method in brief: as §2
[6] = test system: Mus musculus; test: In vivo inhibition of SphK2 in C57BL/6 mouse assessed as increase in sphingosine-1-phosphate level in blood at 10 mg/kg, ip administered as single dose and measured at 4 hrs post-treatment by LC-MS/MS analysis relative to control; assay type: functional
Method in brief: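 Male C57BL/6 mice, 8–10 weeks old, given one i.p. injection of 10 mg/kg or vehicle (2% hydroxypropyl-β-cyclodextrin). Whole blood taken from the retro-orbital sinus at 0.5, 1, 2, 4, 6 and 8 h. 10 μL of blood processed for S1P by LC-MS/MS. S1P compared with vehicle-injected controls by unpaired t-test.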

[7] = target: T2, Sphingosine kinase 2 (Homo sapiens); test: Inhibition of recombinant human SphK2 transfected in HEK293T cells at 1 uM using D-erythro-sphingosine as substrate incubated for 20 mins in presence of [gamma32P]-ATP by liquid scintillation counting method relative to control; method in brief: as §1
[8] = target: T3, Sphingosine kinase 2 (Mus musculus, UniProt Q9JIA7); test: Inhibition of recombinant mouse SphK2 expressed in baculovirus infected Sf9 insect cells using D-erythro-sphingosine as substrate measured after 30 mins in presence of [gamma32P]-ATP by liquid scintillation counting method
T3 sequence (Q9JIA7 whole entry): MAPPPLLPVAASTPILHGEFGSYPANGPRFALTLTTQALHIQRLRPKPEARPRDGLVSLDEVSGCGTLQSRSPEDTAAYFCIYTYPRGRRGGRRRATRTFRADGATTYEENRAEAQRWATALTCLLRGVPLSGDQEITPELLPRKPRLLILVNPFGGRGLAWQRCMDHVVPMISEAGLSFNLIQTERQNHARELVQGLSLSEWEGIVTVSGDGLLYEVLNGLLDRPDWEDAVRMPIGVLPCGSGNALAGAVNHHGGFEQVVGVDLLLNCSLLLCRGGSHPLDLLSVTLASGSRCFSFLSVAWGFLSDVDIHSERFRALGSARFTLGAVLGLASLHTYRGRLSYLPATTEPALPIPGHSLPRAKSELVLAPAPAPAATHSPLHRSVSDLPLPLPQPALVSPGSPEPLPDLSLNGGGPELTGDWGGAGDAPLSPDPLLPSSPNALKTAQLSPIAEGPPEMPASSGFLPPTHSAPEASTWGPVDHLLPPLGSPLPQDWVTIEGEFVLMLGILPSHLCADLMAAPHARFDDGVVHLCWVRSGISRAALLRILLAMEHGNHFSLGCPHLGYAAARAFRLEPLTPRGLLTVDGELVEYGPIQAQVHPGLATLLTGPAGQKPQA

[9] = test system: Rattus norvegicus; test: Decrease in sphingosine-1-phosphate level in rat blood at 10 mg/kg relative to control; assay type: functional

SMILES | inhibition [3] | further results
CC(C)c1cc(-c2noc([C@@H]3CCCN3C(=N)N)n2)ccc1OCc1ccc(C(F)(F)F)cc1.Cl | 67% | Activity [1]: Toxic; Ki [2]: 192 nM
Cl.N=C(N)N1CCC[C@H]1c1nc(-c2ccc(OCc3ccc(C(F)(F)F)cc3)c(C(F)(F)F)c2)no1 | 65% | inhibition [4]: Active; Activity [1]: Toxic; Cmax [5]: 8 µM; Ki [2]: 89 nM; fold change (FC) [6]: 2; inhibition [7]: 77%
C=CCc1cc(-c2noc([C@@H]3CCCN3C(=N)N)n2)ccc1OCc1ccc(C(F)(F)F)cc1.Cl | 59% | Activity [1]: Toxic
COc1cc(-c2noc([C@@H]3CCCN3C(=N)N)n2)ccc1OCc1ccc(C(F)(F)F)cc1 | 15% | 
CCCCCCCCOc1ccc(-c2noc([C@@H]3CCCN3C(=N)N)n2)cc1 | 3% | inhibition [7]: 8%
N=C(N)N1CCC[C@H]1c1nc(-c2ccc(OCc3ccc(C(F)(F)F)cc3)c(-c3ccncc3)c2)no1 | 8% | 
N=C(N)N1CCC[C@H]1c1nc(-c2ccc(OCc3ccc(C(F)(F)F)cc3)c(-c3ccc(F)cc3)c2)no1 | 31% | 
CCCCCCCCOc1ccc(-c2noc([C@@H]3CCCN3C(=N)N)n2)cc1C(F)(F)F |  | Ki [8]: 400 nM
N=C(N)N1CCC[C@H]1c1nc(-c2ccc(OCc3ccc(C(F)(F)F)cc3)c(-c3ccc(C(F)(F)F)cc3)c2)no1 | 12% | 
Cc1cc(-c2noc([C@@H]3CCCN3C(=N)N)n2)cc(C)c1OCc1ccc(C(F)(F)F)cc1 | 23% | 
N=C(N)N1CCC[C@H]1c1nc(-c2ccc(OCc3ccc(C(F)(F)F)cc3)cc2C(F)(F)F)no1 | 35% | 
N=C(N)N1CCC[C@H]1c1nc(-c2ccc(OCc3ccc(C(F)(F)F)cc3)c(Br)c2)no1 | 24% | 
CCCc1cc(-c2noc([C@@H]3CCCN3C(=N)N)n2)ccc1OCc1ccc(C(F)(F)F)cc1.Cl | 60% | Activity [1]: Toxic; Ki [2]: 201 nM
N=C(N)N1CCC[C@H]1c1nc(-c2ccc(OCc3ccc(C(F)(F)F)cc3)c(Cl)c2)no1 | 33% | 
N=C(N)N1CCC[C@H]1c1nc(-c2ccc(OCc3ccc(C(F)(F)F)cc3)c(-c3ccccc3)c2)no1 | 28% | 
CCc1cc(-c2noc([C@@H]3CCCN3C(=N)N)n2)ccc1OCc1ccc(C(F)(F)F)cc1.Cl | 42% | Activity [1]: Toxic
Cl.N=C(N)N1CCC[C@H]1c1nc(-c2ccc(OCc3ccc(C(F)(F)F)cc3)c(C3CC3)c2)no1 | 52% | Activity [1]: Toxic; Ki [2]: 186 nM
N=C(N)N1CCC[C@H]1c1nc(-c2ccc(OCc3ccc(C(F)(F)F)cc3)cc2)no1 | 2% | 
Cc1cc(-c2noc([C@@H]3CCCN3C(=N)N)n2)ccc1OCc1ccc(C(F)(F)F)cc1 | 3% | 
N=C(N)N1CCC[C@H]1c1nc(-c2ccc(OCc3ccc(C(F)(F)F)cc3)c([N+](=O)[O-])c2)no1 | 33% | 
CCCCCCCCc1ccc(-c2noc(C[C@@H]3CCCN3C(=N)N)n2)cc1 |  | inhibition in vivo at 10 mg/kg [9]: 80%
N=C(N)N1CCC[C@H]1c1nc(-c2ccc(OCc3ccc(C(F)(F)F)cc3)c(F)c2)no1 | 23% | 
CC(C)(C)c1cc(-c2noc([C@@H]3CCCN3C(=N)N)n2)ccc1OCc1ccc(C(F)(F)F)cc1.Cl | 66% | Activity [1]: Toxic; Ki [2]: 197 nM
N=C(N)N1CCC[C@H]1c1nc(-c2ccc(OCc3ccc(C(F)(F)F)cc3)cc2Cl)no1 | 40% | 

— ChEMBL document CHEMBL4354840, “Discovery of a Small Side Cavity in Sphingosine Kinase 2 that Enhances Inhibitor Potency and Selectivity” (J Med Chem, 2020)
